# Measured values as given in ChEMBL document CHEMBL1128671, “New (2-methoxyphenyl)piperazine derivatives as 5-HT1A receptor ligands with reduced alpha 1-adrenergic activity. Synthesis and structure-affinity relationships” (J Med Chem, 1995).
# Key:
# [1] = target: T1, 5-hydroxytryptamine receptor 1A (Rattus norvegicus, UniProt P19327); test: In vitro ability to displace [3H]8-OH-DPAT from 5-hydroxytryptamine 1A receptor sites of rat brain cortex.
# T1 sequence (P19327 whole entry): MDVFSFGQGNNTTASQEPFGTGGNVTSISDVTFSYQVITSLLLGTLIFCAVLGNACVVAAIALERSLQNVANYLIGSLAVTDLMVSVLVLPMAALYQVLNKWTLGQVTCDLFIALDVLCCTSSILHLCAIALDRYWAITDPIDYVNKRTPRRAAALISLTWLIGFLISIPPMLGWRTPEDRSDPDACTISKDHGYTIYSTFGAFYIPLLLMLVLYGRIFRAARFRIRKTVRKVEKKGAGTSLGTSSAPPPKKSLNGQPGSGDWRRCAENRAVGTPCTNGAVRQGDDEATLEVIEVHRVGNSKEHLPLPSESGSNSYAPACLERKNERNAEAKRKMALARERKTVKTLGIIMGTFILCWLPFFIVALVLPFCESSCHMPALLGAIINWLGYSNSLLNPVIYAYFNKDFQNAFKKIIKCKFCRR
# Procedure, shortened: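 Male Wistar rat cerebral cortex membranes in 50 mM Tris-HCl with 4 mM CaCl2, 0.1% ascorbate and 10 μM pargyline. Nonspecific binding defined with 10 μM 5-HT. Read by filtration and scintillation counting. Twelve displacer concentrations, triplicate samples, two experiments. IC50/Ki obtained by nonlinear regression.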
# [2] = target: Adrenergic receptor alpha-1 (Oryctolagus cuniculus); test: Antagonistic activity at Alpha-1 adrenergic receptor was performed on ring segments of rabbit thoracic aorta contracted by noradrenaline.
SMILES,Ki [1],pA2 [2]
COc1ccccc1N1CCN(CCNC(=O)c2ccc(C)s2)CC1,2.29 nM,
COc1ccccc1N1CCN(CCCNC(=O)C2CCC3CCCC32)CC1 (stereo not given),11.6 nM,
COc1ccccc1N1CCN(CCCCNC(=O)c2cccnc2)CC1,25.2 nM,
COc1ccccc1N1CCN(CCNC(=O)c2ccc[nH]2)CC1,20.3 nM,
COc1ccccc1N1CCN(CCCCNC(=O)c2sccc2OC)CC1,32.1 nM,
COc1ccccc1N1CCN(CCCCNC(=O)c2ccc(C)s2)CC1,3.8 nM,< 7
COc1ccccc1N1CCN(CCCCNC(=O)Cc2ccsc2)CC1,17.5 nM,
COc1ccccc1N1CCN(CCNC(=O)c2sccc2C)CC1,3.09 nM,
COc1ccccc1N1CCN(CCCCNC(=O)c2sccc2Cl)CC1,3.34 nM,
COc1ccccc1N1CCN(CCCCNC(=O)c2ccsc2)CC1,2.2 nM,
COc1ccccc1N1CCN(CCNC(=O)c2cccnc2)CC1,362 nM,
COc1ccccc1N1CCN(CCNC(=O)Cc2ccsc2)CC1,32.3 nM,
COc1ccccc1N1CCN(CCCCNC(=O)c2cccs2)CC1,2.34 nM,9.16
COc1ccccc1N1CCN(CCCCNC(=O)c2ccc[nH]2)CC1,12.5 nM,
COc1ccccc1N1CCN(CCNC(=O)c2ccsc2)CC1,6.83 nM,< 7
COc1ccccc1N1CCN(CCCNC(=O)c2cccnc2)CC1,321 nM,
COc1ccccc1N1CCN(CCCCNC(=O)c2ccco2)CC1,55.7 nM,
COc1ccccc1N1CCN(CCNC(=O)C2CCCC2)CC1,4.68 nM,
COc1ccccc1N1CCN(CCCNC(=O)c2ccc[nH]2)CC1,201 nM,

# Molecules with a lower Ki [1], results first:
Ki [1],pA2 [2],SMILES
0.24 nM,,COc1ccccc1N1CCN(CCNC(=O)C2CCC3CCCC32)CC1 (stereo not given)
0.38 nM,8.53,COc1ccccc1N1CCN(CCCCNC(=O)C2CC3C=CC2C3)CC1 (stereo not given)
0.12 nM,,COc1ccccc1N1CCN(CCNC(=O)C2CC3CCC2C3)CC1 (stereo not given)
1.19 nM,< 7,COc1ccccc1N1CCN(CCNC(=O)c2cccn2C)CC1
0.74 nM,7.72,COc1ccccc1N1CCN(CCCCNC(=O)c2cccn2C)CC1.O=C(O)/C=C/C(=O)O
0.63 nM,,COc1ccccc1N1CCN(CCCCNC(=O)C2CCC3CCCC32)CC1 (stereo not given)
1.88 nM,,COc1ccccc1N1CCN(CCCCNC(=O)C2CCCC2)CC1
0.23 nM,,COc1ccccc1N1CCN(CCCCNC(=O)C2CC3CCC2C3)CC1 (stereo not given)
0.27 nM,,COc1ccccc1N1CCN(CCNC(=O)C2CC3C=CC2C3)CC1 (stereo not given)
1.53 nM,,COc1ccccc1N1CCN(CCCCNC(=O)c2sccc2C)CC1
